Assay outcomes (PubChem BioAssay)
NR2E3 ag-1 – agonists of human NR2E3 nuclear receptor. Q9Y5X4. 360,000 tested, 0.35% active. CHO-S Gal4-NCOR/VP16-NR2E3 two-hybrid, luciferase. inhibition of corepressor binding, % at 3.98 µM;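 active = inhibition above the mean of all tested compounds plus 3 SD, cut at about 70% in these data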;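 also: 0% = DMSO with NR2E3 transfected cells and 100% = cells lacking NR2E3 construct; higher means lower luciferase signal from less NR2E3 corepressor binding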
Furin inhibitor – blocks human furin protease activity; inhibition, % at 20 µM or 30 µM; purified furin, fluorogenic substrate cleavage; 220,000 tested, 0.061% active; in the data active = inhibition above about 25%
EP2 antag – blocks the human prostaglandin E2 receptor EP2 | P43116 | C6 glioma cells expressing human EP2, cAMP TR-FRET; cells stimulated with saturating PGE2 | inhibition, % at 25 µM | 260,000 tested, 0.52% active | AID 1422;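 active = percent inhibition above 40 after rounding to a whole number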;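 also: rat C6 glioma host cells with rolipram phosphodiesterase inhibitor present; the protocol text gives 20 µM as final concentration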
Target sequence (P43116 whole entry, looked up): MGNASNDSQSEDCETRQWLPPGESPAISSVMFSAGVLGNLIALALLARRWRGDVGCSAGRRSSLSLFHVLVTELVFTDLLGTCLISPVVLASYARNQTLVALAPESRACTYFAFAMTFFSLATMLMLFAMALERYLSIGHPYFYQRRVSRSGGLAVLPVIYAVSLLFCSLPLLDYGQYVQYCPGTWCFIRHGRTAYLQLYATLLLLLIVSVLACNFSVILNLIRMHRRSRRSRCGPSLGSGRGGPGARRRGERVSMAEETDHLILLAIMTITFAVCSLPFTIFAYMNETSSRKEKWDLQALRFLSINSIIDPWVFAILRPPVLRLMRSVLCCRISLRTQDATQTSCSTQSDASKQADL
NR2E3 ag-2 – agonists of human nuclear receptor NR2E3. GST-NR2E3/biotin-RetCOR TR-FRET, 1536-well. AID 2300. Q9Y5X4. inhibition of corepressor binding, % at 4.78 µM. 320,000 tested, 0.12% active;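 active = percent inhibition above the cutoff of mean plus 3 SD of all tested compounds, set per screening campaign, cut at about 20% in these data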;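 also: 0% = DMSO wells and 100% = biotin wells as full block of FRET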
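Assay system: NR2E3–RetCOR corepressor complex. Quantity: 1.35 nM GST-NR2E3. Buffer or medium: pH 7.5 Tris-based buffer. Reagent: biotinylated RetCOR corepressor at 7 nM final. Schedule: 5 h at 4 °C. Detection: TR-FRET, emission read at 617 and 671 nm. Replicates: one well per compound, singlicate testing.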
GASC-1 inh – human JMJD2C demethylase inhibition | 330,000 tested, 0.069% active | inhibition, % at 2.35 µM | Q9H3R0 | AID 2099 | GST-JMJD2C(1-420) H3K9me3 demethylation, DELFIA europium;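 active = more than half of a compound's replicate wells show inhibition beyond 50%, single wells judged on their own value; inconclusive = some, but no more than half, of replicates pass 50% inhibition; inactive = no replicate passes 50% inhibition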;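 also: signal counts dimethyl H3K9 product captured on neutravidin plate; 0% = median of DMSO wells and 100% = 0.3 times that DMSO median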
EP2 mod – modulates human prostaglandin E2 receptor EP2 signaling | AID 940 | induction, % at 25 µM | EP2-expressing cells, cAMP HTRF FRET, PGE2 co-stimulation | P43116 | 260,000 tested, 0.83% active;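 active = compounds whose cAMP rise, as percent of the full-agonist control response, exceeds 60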;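 also: rat C6 glioma line stably carrying human EP2 under a CMV promoter; the protocol text gives 20 µM as final concentration; 100% = response of wells given 1 µM PGE2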
NR2E3 ag conf – confirmation of human NR2E3 agonists; shares compounds with NR2E3 ag-1; CHO-S mammalian two-hybrid NR2E3-NCOR, luciferase luminescence; inhibition, % at 3.98 µM; 2,300 tested, 51% active;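 active = average inhibition above a cutoff equal to the mean inhibition of all tested compounds plus one SD, cut at about 70% in these data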;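 also: 0% = DMSO in NR2E3 cells and 100% = DMSO in cells lacking NR2E3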
GAL4-VP16 luc – reduces GAL4-VP16 reporter signal in NR2E3 counterscreen; shares compounds with NR2E3 ag-1; 2,300 tested, 29% active; CHO-S GAL4-VP16 luciferase reporter, luminescence; inhibition, % at 3.98 µM;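 active = mean inhibition above a cutoff equal to the average over all tested compounds plus one standard deviation, cut at about 70% in these data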;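 also: luciferase from a UAS reporter driven by GAL4-VP16 transactivation; 0% = DMSO with VP16-transfected cells and 100% = DMSO with cells lacking VP16; higher means less reporter light so more repression of VP16 activity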
* hit, by the source's call; i = inactive; ? = inconclusive; nt = no result given. Sampled rows, rich in hits. Any-hit rate of the full collection: about 1.3%.

SMILES	NR2E3 ag-1	Furin inhibitor	EP2 antag	NR2E3 ag-2	GASC-1 inh	EP2 mod	NR2E3 ag conf	GAL4-VP16 luc
CCC(c1nnnn1C(C)(C)C)N(Cc1cccs1)Cc1cc2cc(C)c(C)cc2[nH]c1=O (stereo unspecified)	nt	nt	10	nt	nt	45	nt	nt
COC(=O)COc1ccsc1C(=O)OC	-9	-17	-1	-4	-1	7	nt	nt
COc1ccccc1CNc1nc(NCc2ccc(C(C)C)cc2)c2sccc2n1	19	nt	nt	nt	nt	nt	nt	nt
Cn1cc([N+](=O)[O-])c(C(=O)Nc2nc(-c3ccc(Cl)cc3)cs2)n1	71*	-15	75*	2	-2	-42	47	0
CCNC(=S)N(Cc1ccccc1)Cc1cc2cc3c(cc2[nH]c1=O)OCCO3	nt	nt	12	nt	nt	2	nt	nt
COc1ccc(Oc2nc(-c3ccccn3)ncc2OC)cc1	73*	0	2	1	-13	-8	21	-26
CC[C@@H](C(=O)[C@@H](C)[C@@H](O)[C@H](C)[C@@H]1O[C@@H]([C@@H](CC)C(=O)O)CC[C@@H]1C)[C@H]1O[C@]2(C=C[C@@H](O)[C@]3(CC[C@@](C)([C@H]4CC[C@](O)(CC)[C@H](C)O4)O3)O2)[C@H](C)C[C@@H]1C	102*	nt	nt	nt	nt	nt	100*	84*
CC(C)CCNC(=O)CN(Cc1ccco1)C(=O)c1snc(C(N)=O)c1N	49	-8	9	-2	-13	-40	4	7
O=[N+]([O-])c1cc(-c2ccccc2)cc([N+](=O)[O-])c1O	79*	nt	nt	nt	nt	nt	100*	89*
Cc1ccc(C(C#N)c2ccc(C(=O)c3ccc(F)cc3)cc2)cc1 (stereo unspecified)	49	-25	13	3	1	6	59	45
Cc1ccc(S(=O)(=O)N2CCOCC2)cc1C(=O)Nc1ccc(N2CCCCCC2)cc1	69	nt	nt	nt	nt	nt	50	47
CCC(=O)Nc1cc2nn(-c3ccc(C)cc3)nc2cc1C	49	-12	1	2	2	12	-23	-99
N#Cc1c(NCc2ccccc2)ccnc1NCc1cccnc1	66	-14	3	1	-8	12	57	56
NC(=O)c1nsc(C(=O)N(C2CCCC2)C(C(=O)NC2CCCC2)c2ccc(Cl)cc2)c1N (stereo unspecified)	nt	nt	9	nt	nt	-33	nt	nt
CN(Cc1cnc2nc(N)nc(N)c2n1)c1ccc(C(=O)NC(CCC(=O)O)C(=O)O)cc1C(F)(F)F (stereo unspecified)	-16	nt	nt	nt	nt	nt	nt	nt
Cc1ccc2[nH]c3c(N4CCN(Cc5ccc6c(c5)OCO6)CC4)ncnc3c2c1	nt	4	nt	nt	nt	-60	nt	nt
Cc1nc2ccccc2cc1OCc1ccccc1	73*	-11	nt	-1	2	-3	70*	66
c1ccc2[nH]c(CSc3nnc(-c4ccncc4)o3)nc2c1	70*	-9	12	0	2	5	-30	10
N#C/C(=N\Nc1ccc(Cl)cc1)C(N)=S	67	-2	7	1	-6	-18	-14	5
CC(=NNC(=S)Nc1cccc(C)c1)c1ccccn1	67	nt	nt	nt	nt	nt	-63	-22
O=C(CSc1ccccc1)N1CCC(N2CCC(C(=O)N3CCCC3)CC2)CC1	88*	-34	7	-2	?	7	-9	-3
Cc1sc2ncn3c(SCC(=O)NNC(=O)c4ccccc4)nnc3c2c1C	nt	nt	7	nt	nt	-20	nt	nt
Cc1ccc(C)c(S(=O)(=O)/N=C2\C=C(NS(=O)(=O)c3ccccc3)C(=O)c3ccccc32)c1	19	nt	nt	-2	14	nt	nt	nt
Cc1cnc(C(=O)N2CCC(c3nc(C)ncc3-c3ccncc3)CC2)cn1	nt	nt	nt	nt	nt	-26	nt	nt
CC(CNC(=O)c1cc(COc2ccc3ncccc3c2)on1)c1ccccc1 (stereo unspecified)	105*	nt	nt	0	8	nt	96*	80*
SMILES	NR2E3 ag-1	Furin inhibitor	EP2 antag	NR2E3 ag-2	GASC-1 inh	EP2 mod	NR2E3 ag conf	GAL4-VP16 luc
CC1(c2ccc3ccccc3c2)NC(=O)N(CC(=O)N2CCN(Cc3ccc(C#N)cc3)CC2)C1=O (stereo unspecified)	105*	nt	nt	nt	nt	nt	90*	80*
Cc1ccc(N(CC(=O)Nc2ccc3c(c2)OCCO3)S(C)(=O)=O)cc1Cl	nt	nt	10	nt	nt	-16	nt	nt
CCn1nnc(NC(=O)COc2ccc(Cl)c(C)c2)n1	nt	nt	20	nt	nt	-23	nt	nt
COc1cc2cc(CN(C(=S)NC3CCCCC3)C3CCCC3)c(=O)[nH]c2cc1OC	nt	nt	14	nt	nt	32	nt	nt
Cc1ccc(NC(=O)CSc2nc(C)cc(C)n2)c(C)c1	nt	nt	10	nt	nt	-96	nt	nt
C=CCN1C(=O)S/C(=C/c2ccc(Sc3nc4ccccc4[nH]3)o2)C1=O	50	1	11	-2	-6	-51	81*	69
CC(=O)Nc1ccc(S(=O)(=O)Oc2ccc(C(=S)N3CCCCC3)cc2)cc1	55	-8	7	-4	-158	-44	70*	62
Cc1ccc(C)c(NC(=S)NCC(c2ccccc2)N(C)C)c1 (stereo unspecified)	58	3	7	-2	-18	-13	-14	-1
Cc1ccc2[nH]c3c(N4CCN(Cc5ccccc5)CC4)ncnc3c2c1	79*	3	31	-2	3	-37	88*	74*
S=C(Nc1ccc(Br)cc1)Nc1ccc2c(c1)OCCO2	50	nt	nt	2	-9	nt	-85	-79
CC(C)(C)c1ccc(C(=O)O/N=C(\N)c2ccccn2)cc1	106*	nt	nt	6	-8	nt	89*	76*
Cc1ccc(S(=O)(=O)NNC(=O)C2Cc3c(ccc4ccccc34)O2)cc1 (stereo unspecified)	60	-8	13	2	8	-8	8	52
Cc1ccc(C2(C(=O)NCCn3nc(-c4cccs4)ccc3=O)CC2)cc1	nt	nt	5	nt	nt	-29	nt	nt
CC(NC(=O)Nc1nnc(C(F)(F)F)s1)(C(F)(F)F)C(F)(F)F	106*	-13	17	-3	4	-12	100*	94*
NC(=O)CC(NC(=O)c1ccccc1)c1ccc(NCc2ccc(F)cc2)c([N+](=O)[O-])c1 (stereo unspecified)	-1	-27	15	2	2	-34	nt	nt
COc1ccc(S(=O)(=O)Nc2ccc3c(c2)n(C)c(=O)n3C)cc1C	21	nt	nt	2	-9	nt	nt	nt
Cc1cccnc1CN1CCN(C(=O)c2cc(COc3ccc4ncccc4c3)on2)CC1	78*	-30	4	-6	4	-26	99*	88*
CC(O)(c1ccccc1)c1nc(-c2cccc(C(F)(F)F)c2)cs1 (stereo unspecified)	13	nt	nt	nt	nt	nt	nt	nt
CCOc1nc2c(c(=O)n(C)c(=O)n2C)n1Cc1cccc(Br)c1	nt	nt	33	nt	nt	-13	nt	nt
CCc1ccc(C(C(=O)NC(C)(C)C)N(Cc2ccco2)C(=O)c2csnn2)cc1 (stereo unspecified)	nt	nt	7	nt	nt	25	nt	nt
